Activity calls are given as the source filed them. No cut-off for these calls is given here.
What was measured:
NCI-H2030 = assay: Antiproliferative activity against human NCI-H2030 cells harboring KRAS G12C mutant assessed as reduction in cell viability; type: functional, cell-based
[1] = target: T1, Peroxiredoxin-like 2A (Homo sapiens) (UniProt Q9BRX8); assay: (§1) Covalent binding affinity to FAM213A in human NCI-H358 cells assessed as log2 H/L ratio at 10 uM pretreated for 3 hrs followed by N-(((6S,7R)-7-(4-chloro-3-fluorophenyl)-1,4-oxazepan-6-yl)methyl)-2-hydroxyacetamide treatment for 3 hrs by competitive TMT click chemistry pull-down experiment based LC-MS/MS analysis; type: cell-based; conditions: time 6.0 hrs
T1 sequence (whole entry): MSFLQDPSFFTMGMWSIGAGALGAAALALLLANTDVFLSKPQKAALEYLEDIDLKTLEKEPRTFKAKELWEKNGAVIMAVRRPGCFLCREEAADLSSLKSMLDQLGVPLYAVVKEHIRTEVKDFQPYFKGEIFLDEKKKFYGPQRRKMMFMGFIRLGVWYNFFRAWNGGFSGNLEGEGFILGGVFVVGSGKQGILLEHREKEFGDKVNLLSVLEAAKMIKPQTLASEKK
How it was run: (§2)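 H358 cells were pretreated with DMSO (n = 3) or 10 μM compound for 3 h, then 2 μM alkyne probe was added for another 3 h. Cells were lysed, clicked onto azide-agarose resin, digested, TMT-labelled and pooled. The pool was fractionated by high-pH HPLC and each fraction run twice by 60 min low-pH nano LC-MS/MS. Readout was log2 compound/DMSO normalized reporter intensity, with a least-squares means test and FDR adjustment.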

MIA PaCa-2 = assay: Antiproliferative activity against human MIA PaCa-2 cells harboring KRAS G12C mutant assessed as reduction in cell viability; type: functional, cell-based
[2] = target: T2, Heme oxygenase 2 (Homo sapiens) (UniProt P30519); assay: as §1, with “HMOX2 at Cys282 residue” for “FAM213A”; type: cell-based; conditions: time 6.0 hrs; how it was run: as §2
T2 sequence (whole entry): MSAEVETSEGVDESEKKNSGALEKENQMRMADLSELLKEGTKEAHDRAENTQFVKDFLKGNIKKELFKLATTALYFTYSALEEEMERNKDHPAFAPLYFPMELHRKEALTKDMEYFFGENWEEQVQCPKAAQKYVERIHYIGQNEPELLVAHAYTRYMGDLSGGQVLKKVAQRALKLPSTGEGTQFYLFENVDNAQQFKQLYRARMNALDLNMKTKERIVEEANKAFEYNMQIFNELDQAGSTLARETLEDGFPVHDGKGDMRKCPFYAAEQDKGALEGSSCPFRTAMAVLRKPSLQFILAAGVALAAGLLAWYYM

[3] = test system: GTPase KRas (Homo sapiens), P01116 [G12C]; assay: Covalent binding affinity to KRAS G12C mutant at Cys12 residue in human NCI-H358 cells assessed as reduction of log2 H/L ratio for tryptic peptide LVVVGACGVGK at 2 uM incubated for 4 hrs followed by cell lysis and subsequently labelled with light thiol probe N-((S)-18-iodo-11-isopropyl-10,13,17-trio …; type: cell-based
[4] = test system: GTPase KRas (Homo sapiens), P01116 [G12C]; assay: (§3) Covalent binding affinity to KRAS G12C mutant at Cys12 residue in human NCI-H358 cells assessed as reduction of log2 H/L ratio for tryptic peptide […] incubated for 4 hrs followed by cell lysis and subsequently labelled with light thiol probe N-((S)-18-iodo-11-isopropyl-10,13,17-trioxo-3,6-dioxa-9,12,16-triazaoctadecyl)-6-((4R,5S)-5-methyl-2-oxoimidazolidin-4-yl)hexanamide and heavy thiol probe 4 for 1 hr under dark conditions followed by tryptic digestion for overnight and measured by discovery ABPP based nano LC-MS/MS analysis
How it was run: (§4)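 H358 cells were treated 4 h with DMSO, 0.08, 0.4, 2 or 10 μM, each paired with DMSO control cells, in biological duplicate. After lysis and denaturation, treated lysate took heavy thiol probe and control lysate took light probe. Lysates were combined equally, and probe-labelled tryptic peptides were streptavidin-enriched. Peptides were run twice by 180 min data-dependent nano LC-MS/MS. Hits needed log2 H/L below −0.776 (3σ) plus a dose-dependent decrease.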

GTPase KRas [5] = target: T3, GTPase KRas (Homo sapiens, UniProt P01116, G12C); assay: as §3; how it was run: as §4
NCI-H23 = assay: Antiproliferative activity against human NCI-H23 cells harboring KRAS G12C mutant assessed as reduction in cell viability; type: functional, cell-based
[6] = target: T4, Synaptic vesicle membrane protein VAT-1 homolog (Homo sapiens) (UniProt Q99536); assay: as §1, with “VAT1 at Cys86 residue” for “FAM213A”; type: cell-based; conditions: time 6.0 hrs; how it was run: as §2
T4 sequence (whole entry): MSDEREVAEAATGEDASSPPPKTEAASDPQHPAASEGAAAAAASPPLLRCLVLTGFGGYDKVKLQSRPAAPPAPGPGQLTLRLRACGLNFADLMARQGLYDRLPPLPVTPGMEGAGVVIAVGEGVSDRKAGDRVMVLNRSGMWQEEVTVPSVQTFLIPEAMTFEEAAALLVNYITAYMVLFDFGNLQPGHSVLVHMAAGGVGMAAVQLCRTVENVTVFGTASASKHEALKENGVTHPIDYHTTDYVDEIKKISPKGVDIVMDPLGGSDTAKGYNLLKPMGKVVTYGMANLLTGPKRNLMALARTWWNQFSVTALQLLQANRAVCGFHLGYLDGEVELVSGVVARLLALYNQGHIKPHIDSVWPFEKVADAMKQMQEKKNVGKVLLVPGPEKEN

[7] = target: T5, Quinone oxidoreductase (Homo sapiens) (UniProt Q08257); assay: as §1, with “CRYZ at Cys45 residue” for “FAM213A”; type: cell-based; conditions: time 6.0 hrs; how it was run: as §2
T5 sequence (whole entry): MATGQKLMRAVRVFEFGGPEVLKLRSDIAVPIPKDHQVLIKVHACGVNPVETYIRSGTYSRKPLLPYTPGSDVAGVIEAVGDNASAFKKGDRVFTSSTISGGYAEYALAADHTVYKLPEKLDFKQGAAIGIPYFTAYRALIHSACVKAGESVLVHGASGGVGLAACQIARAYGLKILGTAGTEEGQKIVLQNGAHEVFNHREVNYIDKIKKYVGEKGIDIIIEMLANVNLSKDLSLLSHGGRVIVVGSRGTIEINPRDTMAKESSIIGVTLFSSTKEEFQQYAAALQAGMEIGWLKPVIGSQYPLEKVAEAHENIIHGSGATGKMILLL

[8] = target: T1, Peroxiredoxin-like 2A (Homo sapiens); assay: Covalent binding affinity to FAM213A in human NCI-H358 cells incubated for 4 hrs followed by cell lysis and subsequently labelled with light thiol probe N-((S)-18-iodo-11-isopropyl-10,13,17-trioxo-3,6-dioxa-9,12,16-triazaoctadecyl)-6-((4R,5S)-5-methyl-2-oxoimidazolidin-4-yl)hexanamide and heavy thiol probe 4 for 1 hr under dark conditions followed by tryptic digestion for overnight and measured by discovery ABPP based nano LC-MS/MS analysis
GTPase KRas [9] = target: T3, GTPase KRas; assay: as §3, with “by” for “by discovery”, “ABPP target occupancy” for “ABPP”, “UHPLC Q-SIM MS” for “nano LC-MS/MS”
How it was run: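 Target occupancy: H358 cells were treated 4 h with DMSO, 0.08, 0.4, 2 or 10 μM, each paired with DMSO controls, in duplicate. Lysates were labelled heavy (treated) or light (control) with thiol probe, combined, trypsinized and streptavidin-enriched. The LVVVGAC*GVGK peptide pair was measured by UHPLC Q-SIM, with AUC H/L as occupancy. Each point averaged four MS injections, and IC50 came from the concentration-response curve.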

IC50 (NCI-H2030): 160 nM
Ratio [1]: -1.7
IC50 (MIA PaCa-2): 120 nM
Ratio [2]: -0.3
Activity [3]: Active
inhibition [4]: Dose-dependent effect
IC50 (GTPase KRas [5]): 1590 nM
IC50 (NCI-H23): 700 nM
Ratio [6]: -0.6
Ratio [7]: 0.15
Activity [8]: inactive
IC50 (GTPase KRas [9]): 1800 nM
SMILES: C=CC(=O)N1CCN(c2ncnc3c(F)c(-c4c(O)cccc4F)c(Cl)cc23)CC1

Source: ChEMBL document CHEMBL4715824, “Chemical Proteomic Characterization of a Covalent KRASG12C Inhibitor” (ACS Med Chem Lett, 2018)
